The nature of data set [1]: Drug metabolism in rhesus monkey plasma assessed as compound remaining at 110 +/- 34 MBq, iv after 180 mins by HPLC analysis. It is filed as ADME, organism-based, Macaca mulatta. The conditions noted are these: read-out: Stability. The method in brief:
(§1)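 Radiotracer [¹⁸F]-d₂-3 (110 34 MBq) was given iv to rhesus macaque or baboon, with arterial blood sampled over 180 min. Parent fraction in plasma was determined by reverse-phase HPLC in a subset of samples. Where used, LPS (0.05 or 0.1 mg/kg) was given iv 4 h before the radiotracer.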

Data set [2] is described as follows: Drug uptake in perietal cotrex of baboon neuroinflammation model at 110 +/- 34 MBq, iv after 20 mins by PET imaging analysis. To be noted: papio anubis, in vivo. The class given is ADME, organism-based, Parietal cortex. The method in brief:
(§2)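 Baboons (Papio anubis) received [¹⁸F]-d₂-3 (110 34 MBq) iv. PET images were acquired over 180 min on a Siemens Biograph mCT camera with arterial blood sampling. Regional time-activity curves (frontal, occipital, temporal and parietal cortex, cerebellum) were expressed as SUV, and whole-brain uptake as percent injected dose. Where used, LPS (0.05 or 0.1 mg/kg) was given iv 4 h before the radiotracer.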

A short description of data set [3]: Drug metabolism in baboon neuroinflammation model plasma assessed as compound remaining at 110 +/- 34 MBq, iv administered 180 mins post LPS-challenge by HPLC analysis. The class given is ADME, organism-based. The conditions noted are these: papio anubis, read-out: Stability. The method in brief:
as §1

Data set [4] can be described thus: Drug metabolism in baboon neuroinflammation model plasma assessed as compound remaining at 110 +/- 34 MBq, iv after 180 mins by HPLC analysis. The class given is ADME, organism-based. To be noted: papio anubis, read-out: Stability. An outline of the steps: as §1
The test system of another data set is Brain. As to the kind of experiment: Drug uptake in whole brain of baboon neuroinflammation model at 110 +/- 34 MBq, iv after 20 mins by PET imaging analysis. It is filed as ADME, organism-based. The conditions noted are these: papio anubis, in vivo. The method in brief: as §2
A short description of data set [5]: Drug uptake in cerebellum of baboon neuroinflammation model at 110 +/- 34 MBq, iv after 20 mins by PET imaging analysis. The conditions noted are these: papio anubis, in vivo. The class given is ADME, organism-based. The method in brief: as §2
The nature of data set [6]: Drug uptake in temporal cotrex of baboon neuroinflammation model at 110 +/- 34 MBq, iv after 20 mins by PET imaging analysis. The class given is ADME, organism-based, Temporal cortex. The conditions noted are these: papio anubis, in vivo. The method in brief: as §2
Data set [7] in a line: Drug uptake in occipital cotrex of baboon neuroinflammation model at 110 +/- 34 MBq, iv after 20 mins by PET imaging analysis. It is filed as ADME, organism-based, Occipital cortex. The conditions noted are these: papio anubis, in vivo. The method in brief: as §2
The nature of data set [8]: Drug uptake in frontal cortex of baboon neuroinflammation model at 110 +/- 34 MBq, iv after 20 mins by PET imaging analysis. The class given is ADME, organism-based. The conditions noted are these: papio anubis, in vivo. The method in brief:
as §2

Data set [9] has as its target T1, Cannabinoid receptor 2 (Homo sapiens, UniProt P34972). As to the kind of experiment: Binding affinity to human CB2 receptor expressed in CHO cells. The class given is cell-based.
Data set [10] in a line: Cmax in brain of CD-1 mouse at 3 mg/kg, iv after 5 mins. The class given is ADME, organism-based. More on the design: dose 3 mg/kg, route intravenous. The method in brief:
(§3)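 Male CD1 mice got a single intravenous dose of 3 mg/kg. Drug levels were measured in plasma and brain. The first sampling time was 5 min post-dose. Apparent terminal half-life and brain/plasma AUC(0-inf) were derived from the concentration-time profiles.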

The target of data set [11] is T1, Cannabinoid receptor 2. In words: Agonist activity at human CB2 receptor expressed in CHO CRE-luc cells. The class given is functional, cell-based.
Data set [12] can be described thus: Apparent terminal half life in CD-1 mouse at 3 mg/kg, iv. It is filed as ADME, organism-based. Also noted: dose 3 mg/kg, route intravenous. The conditions noted are these: in vivo, read-out: betat1/2(app) (converted). The method in brief:
as §3

The next data set deals with Cannabinoid receptor 1 (Homo sapiens, UniProt P21554). In words: Binding affinity to human CB1 receptor.
Sequence of Cannabinoid receptor 1 (P21554 whole entry): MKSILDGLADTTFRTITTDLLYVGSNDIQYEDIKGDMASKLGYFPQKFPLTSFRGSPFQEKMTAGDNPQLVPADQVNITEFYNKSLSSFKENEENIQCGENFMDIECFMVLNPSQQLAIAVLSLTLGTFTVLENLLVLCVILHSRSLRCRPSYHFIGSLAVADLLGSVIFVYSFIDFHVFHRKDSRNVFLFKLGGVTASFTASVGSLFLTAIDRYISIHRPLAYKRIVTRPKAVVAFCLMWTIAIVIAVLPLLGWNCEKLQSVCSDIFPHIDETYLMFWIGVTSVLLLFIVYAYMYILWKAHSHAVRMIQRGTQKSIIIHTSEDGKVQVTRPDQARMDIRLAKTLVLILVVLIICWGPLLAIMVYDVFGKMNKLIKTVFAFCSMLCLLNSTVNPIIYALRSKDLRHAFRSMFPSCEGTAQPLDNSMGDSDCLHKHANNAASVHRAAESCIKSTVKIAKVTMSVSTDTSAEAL
Data set [13] deals with T1, Cannabinoid receptor 2. In words: Binding affinity to human CB2 receptor.

T1 sequence (P34972 whole entry): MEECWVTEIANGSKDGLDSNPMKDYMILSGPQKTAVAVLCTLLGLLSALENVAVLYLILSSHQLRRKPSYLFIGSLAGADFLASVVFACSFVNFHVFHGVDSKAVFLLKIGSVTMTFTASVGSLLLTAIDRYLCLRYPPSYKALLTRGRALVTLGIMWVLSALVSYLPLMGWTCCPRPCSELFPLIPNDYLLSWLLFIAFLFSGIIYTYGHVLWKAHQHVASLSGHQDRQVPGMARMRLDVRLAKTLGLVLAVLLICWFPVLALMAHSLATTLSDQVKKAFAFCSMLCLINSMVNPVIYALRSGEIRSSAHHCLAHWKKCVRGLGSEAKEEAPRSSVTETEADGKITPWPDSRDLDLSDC

In the case of `[2H]C([2H])([18F])Oc1nc(NCCc2ccc(F)cc2)nc(-c2ccc(Cl)c(C(C)(C)O)c2)n1`, the remaining at 3 h is 35% in data set [1], 15% in data set [3] and 35% in data set [4]. Moreover, the SUV in [2], in data set [5], in data set [6], in [7] and in [8] was 0.7 g/mL in each case. This compound also yielded a Drug uptake in the data set on Brain of 0.5 %ID.

Consider `CC(C)(O)c1cc(-c2nc(NCCc3ccc(F)cc3)nc(OCF)n2)ccc1Cl`, for which, at Cannabinoid receptor 2 [9], the IC50 was determined as 1.4 nM. Further, in data set [10], the Cmax was 2300 ng/g. This compound had an EC50 on Cannabinoid receptor 2 [11] of 0.78 nM. In [12], the half-life is 57.6 min.

As to `COc1nc(NCCc2ccc(F)cc2)nc(-c2ccc(Cl)c(C(C)(C)O)c2)n1`, the IC50 at Cannabinoid receptor 1 came to 300 nM; at Cannabinoid receptor 2 [13], 0.58 nM.

(Values after ChEMBL document CHEMBL3098084, “Synthesis and preliminary evaluation of a new fluorine-18 labelled triazine derivative for PET imaging of cannabinoid CB2 receptor” (Bioorg Med Chem Lett, 2014).)
